From ChEMBL document CHEMBL1122781, “[(Aminomethyl)aryloxy]acetic acid esters. A new class of high-ceiling diuretics. 1. Effects of nitrogen and aromatic nuclear substitution” (J Med Chem, 1984)

Assays:
Rattus norvegicus [1] = assay: Diuretic activity was evaluated by measuring amount of Na+ during 0-6 hr in urine of normotensive saline loaded rats at 30.0mg/kg, po; type: ADME, organism-based; conditions: in vivo, 30 mg/kg
Outline: (§1)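 Male normotensive Sprague–Dawley rats (275–375 g), eight per group. Test compound or vehicle (0.2% methylcellulose in water, 2 mL/kg) is given by mouth, followed at once by a 0.9% saline load equal to 5% of body weight. Rats are housed in metabolism cages without food or water. Urine is collected at 2, 6 and 24 h and assayed for Na+, K+, Cl−, uric acid and osmolality.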

Rattus norvegicus [2] = assay: Diuretic activity was evaluated by measuring amount of Na+ during 0-6 h in urine of normotensive saline loaded rats at 0.3 mg/kg, po; type: ADME, organism-based; design: dose 0.3 mg/kg, route oral; conditions: in vivo; outline: as §1
[3] = Diuretic activity was evaluated by measuring amount of Cl- during 0-6 h in urine of normotensive […] monkey at 3 mg/kg, po; type: ADME, organism-based; design: dose 3 mg/kg, route oral; conditions: simiiformes, in vivo
Outline: (§2)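 Male and female cynomolgus monkeys, fasted 16–18 h with water until dosing, six per dose. Compound or vehicle was given by pediatric nasogastric tube, followed at once by a 50 mL/kg water load. Monkeys were kept in metabolism cages without food or water for 6 h. Urine was collected at 0–1, 1–2, 2–4 and 4–6 h, and volume, electrolytes, uric acid and glucose were measured.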

Rattus norvegicus [4] = assay: Diuretic activity was evaluated by measuring amount of Cl- during 0-6 h in urine of normotensive saline loaded rats at 30.0 mg/kg, po; type: ADME, organism-based; design: dose 30 mg/kg, route oral; conditions: in vivo
Outline: (§3)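 Male Sprague–Dawley rats (275–375 g), fed and watered ad libitum before testing but not during it, eight per group. Compound in 0.2% methylcellulose/water given orally at 2 mL/kg, immediately followed by a 0.9% saline load equal to 5% of body weight. Rats were kept in individual metabolism cages. Urine was sampled at 2, 6 and 24 h for volume, Na+, K+, Cl−, uric acid and osmolality.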

Rattus norvegicus [5] = assay: Percent change of arterial blood pressure in spontaneously hypertensive rats at the dose of 1 mg/kg (p.o.) after 24 hr (control BP(mm Hg)=215); type: functional; conditions: route oral
Rattus norvegicus [6] = assay: Diuretic activity was evaluated by measuring amount of Cl- during 0-6 hr in urine of normotensive saline loaded rats at 0.1 mg/kg, po; type: ADME, organism-based; design: dose 0.1 mg/kg, route oral; conditions: in vivo; outline: as §3
Canis familiaris [7] = assay: Diuretic activity was evaluated by measuring amount of Cl- during 0-6 h in urine of normotensive saline loaded dogs at 10.0 mg/kg, po; type: ADME, organism-based, Canis lupus familiaris; design: dose 10 mg/kg, route oral; conditions: dog, in vivo
Outline: (§4)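 Conscious female dogs, each given one oral dose per experiment. Urine and heparinized venous plasma were taken at each collection time. Urine was centrifuged and chilled, and plasma was separated within 30 min. Both were assayed for Na+, K+, Cl−, urate and glucose. Results are mean excretion in mequiv kg−1 (6 h)−1, with at least two dogs per dose.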

Rattus norvegicus [8] = assay: Percent change of arterial blood pressure in spontaneously hypertensive rats at the dose of 1 mg/kg (p.o.) after […] (control BP(mm Hg)=215); type: functional; conditions: route oral
Rattus norvegicus [9] = assay: Diuretic activity was evaluated by measuring amount of Na+ during 0-6 h in urine of normotensive saline loaded rats at 3.0 mg/kg, po; type: ADME, organism-based; design: dose 3 mg/kg, route oral; conditions: in vivo; outline: as §1
Canis familiaris [10] = assay: Diuretic activity was evaluated by measuring amount of Cl- during 0-6 hr in urine of normotensive saline loaded dogs at 0.1 mg/kg, po; type: ADME, organism-based, Canis lupus familiaris; design: dose 0.1 mg/kg, route oral; conditions: dog, in vivo; outline: as §4
Rattus norvegicus [11] = assay: Percent change of arterial blood pressure in spontaneously hypertensive rats at the dose of 10 mg/kg (p.o.) after 6 hr (control BP(mm Hg)=219); type: functional; conditions: route oral
Canis familiaris [12] = assay: Diuretic activity was evaluated by measuring amount of Na+ during 0-6 hr in urine of normotensive saline loaded dogs at 0.1 mg/kg, po; type: ADME, organism-based, Canis lupus familiaris; design: dose 0.1 mg/kg, route oral; conditions: dog, in vivo
Outline: (§5)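 Conscious dogs, each given a single oral dose per experiment, with at least two dogs per dose. Urine volume is measured; aliquots are centrifuged and chilled. Heparinized venous blood (4 mL) is drawn at each urine collection. Urine and plasma are analyzed for Na+, K+, Cl−, urate and glucose. Result is mean Na+ excretion in mequiv kg−1 (6 h)−1.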

Rattus norvegicus [13] = assay: Diuretic activity was evaluated by measuring amount of Cl- during 0-6 hr in urine of normotensive saline loaded rats at 10.0mg/kg, po; type: ADME, organism-based; conditions: in vivo, 10 mg/kg; outline: as §3
Canis familiaris [14] = assay: Diuretic activity was evaluated by measuring amount of Na+ during 0-6 h in urine of normotensive saline loaded dogs at 1.0 mg/kg, po; type: ADME, organism-based, Canis lupus familiaris; design: dose 1 mg/kg, route oral; conditions: dog, in vivo; outline: as §5
Rattus norvegicus [15] = assay: Diuretic activity was evaluated by measuring amount of Na+ during 0-6 h in urine of normotensive saline loaded rats at 100.0 mg/kg, po; type: ADME, organism-based; design: dose 100 mg/kg, route oral; conditions: in vivo; outline: as §1
Rattus norvegicus [16] = assay: Diuretic activity was evaluated by measuring amount of K+ during 0-6 hr in urine of normotensive saline loaded rats at 30.0mg/kg, po; type: ADME, organism-based; conditions: in vivo, 30 mg/kg; outline: as §1
Canis familiaris [17] = assay: Diuretic activity was evaluated by measuring amount of K+ during 0-6 hr in urine of normotensive saline loaded dogs at 0.03mg/kg, po; type: ADME, organism-based, Canis lupus familiaris; conditions: dog, in vivo; outline: as §4
Rattus norvegicus [18] = assay: Percent change of arterial blood pressure in spontaneously hypertensive rats at the dose of 3 mg/kg (p.o.) after 6 hr (control BP(mm Hg)=221); type: functional; conditions: route oral
Rattus norvegicus [19] = assay: Diuretic activity was evaluated by measuring amount of K+ during 0-6 hr in urine of normotensive saline loaded rats at 0.1 mg/kg, po; type: ADME, organism-based; design: dose 0.1 mg/kg, route oral; conditions: in vivo; outline: as §3
Canis familiaris [20] = assay: Diuretic activity was evaluated by measuring amount of K+ during 0-6 h in urine of normotensive saline loaded dogs at 1.0 mg/kg, po; type: ADME, organism-based, Canis lupus familiaris; design: dose 1 mg/kg, route oral; conditions: dog, in vivo; outline: as §4
Rattus norvegicus [21] = assay: Diuretic activity was evaluated by measuring amount of Cl- during 0-6 hr in urine of normotensive saline loaded rats at 1.0mg/kg, po; type: ADME, organism-based; conditions: in vivo, 1 mg/kg; outline: as §3
Canis familiaris [22] = assay: Diuretic activity was evaluated by measuring amount of Na+ during 0-6 h in urine of normotensive saline loaded dogs at 0.03 mg/kg, po; type: ADME, organism-based, Canis lupus familiaris; design: dose 0.03 mg/kg, route oral; conditions: dog, in vivo; outline: as §5
Rattus norvegicus [23] = assay: Diuretic activity was evaluated by measuring amount of K+ during 0-6 hr in urine of normotensive saline loaded rats at 0.3mg/kg, po; type: ADME, organism-based; conditions: in vivo; outline: as §3
[24] = Diuretic activity was evaluated by measuring amount of Na+ during 0-6 hr in urine of normotensive […] monkey at 30mg/kg, po; type: ADME, organism-based; conditions: simiiformes, in vivo
Outline: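 Male and female cynomolgus monkeys, fasted 16–18 h with water until dosing, six per dose. Compound or vehicle is given through a nasogastric tube, then a 50 mL/kg water load. No food or water for 6 h in metabolism cages. Urine is collected at 0–1, 1–2, 2–4 and 4–6 h and analyzed for electrolytes, uric acid and glucose.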

Rattus norvegicus [25] = assay: Percent change of arterial blood pressure in spontaneously hypertensive rats at the dose of 3 mg/kg (p.o.) after 24 hr (control BP(mm Hg)=221); type: functional; conditions: route oral
[26] = Diuretic activity was evaluated by measuring amount of Cl- during 0-6 h in urine of […] monkey at 30 mg/kg, po; type: ADME, organism-based; design: dose 30 mg/kg, route oral; conditions: simiiformes, in vivo; outline: as §2
Rattus norvegicus [27] = assay: Percent change of arterial blood pressure in spontaneously hypertensive rats at the dose of 10 mg/kg (p.o.) after 24 hr (control BP(mm Hg)=219); type: functional; conditions: route oral
Rattus norvegicus [28] = assay: Diuretic activity was evaluated by measuring amount of Na+ during 0-6 hr in urine of normotensive saline loaded rats at 1.0mg/kg, po; type: ADME, organism-based; conditions: in vivo, 1 mg/kg; outline: as §1
Canis familiaris [29] = assay: Diuretic activity was evaluated by measuring amount of Cl- during 0-6 h in urine of normotensive saline loaded dogs at 0.3mg/kg, po; type: ADME, organism-based, Canis lupus familiaris; conditions: dog, in vivo; outline: as §4

Diuretic activity (Rattus norvegicus [1]): 14.8 m equiv kg-1
Diuretic activity (Rattus norvegicus [2]): 9.6 m equiv kg-1
Diuretic activity [3]: 5.3 m equiv kg-1
Diuretic activity (Rattus norvegicus [4]): 17.4 m equiv kg-1
Diuretic activity (Rattus norvegicus [6]): 8.1 m equiv kg-1
Diuretic activity (Canis familiaris [7]): 7 m equiv kg-1
Diuretic activity (Rattus norvegicus [9]): 13.9 m equiv kg-1
Diuretic activity (Canis familiaris [10]): 1 m equiv kg-1
Diuretic activity (Canis familiaris [12]): 0.7 m equiv kg-1
Diuretic activity (Rattus norvegicus [13]): 16.4 m equiv kg-1
Diuretic activity (Canis familiaris [14]): 5 m equiv kg-1
Diuretic activity (Rattus norvegicus [15]): 13.8 m equiv kg-1
Diuretic activity (Rattus norvegicus [16]): 3.8 m equiv kg-1
Diuretic activity (Canis familiaris [17]): 0.3 m equiv kg-1
Diuretic activity (Rattus norvegicus [19]): 2.6 m equiv kg-1
Diuretic activity (Canis familiaris [20]): 1.6 m equiv kg-1
Diuretic activity (Rattus norvegicus [21]): 14.8 m equiv kg-1
Diuretic activity (Canis familiaris [22]): 0.5 m equiv kg-1
Diuretic activity (Rattus norvegicus [23]): 2.7 m equiv kg-1
Diuretic activity [24]: 6.4 m equiv kg-1
Diuretic activity [26]: 6.9 m equiv kg-1
Diuretic activity (Rattus norvegicus [28]): 12.8 m equiv kg-1
Diuretic activity (Canis familiaris [29]): 3 m equiv kg-1
Compound: CCOC(=O)COc1ccc(C(=O)c2ccc(O)c(CN)c2)c(Cl)c1Cl.Cl
Change (Rattus norvegicus [5]): -6%
Change (Rattus norvegicus [8]): -17%
Change (Rattus norvegicus [11]): -24%
Change (Rattus norvegicus [18]): -13%
Change (Rattus norvegicus [25]): -14%
Change (Rattus norvegicus [27]): -19%
